Experimental data from ChEMBL document CHEMBL1146456, “Africane-type sesquiterpenoids from the Argentine liverwort Porella swartziana and their antibacterial activity” (J Nat Prod, 2004).
The source made the active and inactive calls. The rule behind the calls is not given here.

Experiments:
[1] = tested on: Staphylococcus aureus; assay: Antibacterial activity against Staphylococcus aureus ATCC 6538 P at below 625 ug/mL after 24 hrs by broth microdilution method; assay type: functional, organism-based
Summary of the method: (§1)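 Broth microdilution in LAPTg medium (pH 6.8). Inoculum set to 0.5 McFarland (10⁸ CFU/mL), then diluted to 10⁵ CFU/mL and confirmed by plate counts. Added to 0.1 mL broth containing compound over 5000 to 156.2 µg/mL, with DMSO as solvent. Incubated 24 h at 37 °C. MIC taken as the lowest concentration with no visible growth.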

[2] = tested on: Staphylococcus aureus; assay: Antibacterial activity against Staphylococcus aureus F7 at below 625 ug/mL after 24 hrs by broth microdilution method; assay type: functional, organism-based; summary of the method: as §1

SMILES	Activity [1]	Activity [2]
CC1(C)C[C@H]2C[C@@]2(C)C2=CC(=O)[C@@]3(C)O[C@@]23C1	inactive	inactive
Cc1oc(=O)cc2c1CC(C)(C)C[C@H]1C[C@@]21C	inactive	inactive
CC1(C)CC2=C(C(=O)O[C@]2(C)O)[C@]2(C)C[C@@H]2C1	inactive	inactive
C[C@@H]1OC(=O)C2=C1CC(C)(C)C[C@H]1C[C@@]21C	inactive	inactive
CC1(C)C=C2C(=CC(=O)[C@@]2(C)O)[C@]2(C)C[C@@H]2C1	inactive	inactive
CC1(C)S[C@@H]2[C@H](NC(=O)Cc3ccccc3)C(=O)N2[C@H]1C(=O)O	Active	Active
COC(=O)CC1=C(C(C)=O)CC(C)(C)C[C@H]2C[C@@]12C	inactive	inactive
CC1(C)C[C@H]2C[C@@]2(C)C2=CC(=O)[C@@](C)(O)[C@@H]2C1	inactive	inactive
C[C@H]1C(=O)C=C2[C@H]1CC(C)(C)C[C@H]1C[C@@]21C	inactive	inactive
